# Data reported in ChEMBL document CHEMBL1135657, “Novel dual inhibitors of AChE and MAO derived from hydroxy aminoindan and phenethylamine as potential treatment for Alzheimer's disease” (J Med Chem, 2002).
# What was measured:
# [1] = target: T1, Amine oxidase [flavin-containing] B (Rattus norvegicus, UniProt P19643); assay: In vitro inhibitory concentration against Monoamine oxidase B of rat brain homogenates; value ranges from 0.23-0.34; assay type: tissue-based
# T1 sequence (P19643 whole entry): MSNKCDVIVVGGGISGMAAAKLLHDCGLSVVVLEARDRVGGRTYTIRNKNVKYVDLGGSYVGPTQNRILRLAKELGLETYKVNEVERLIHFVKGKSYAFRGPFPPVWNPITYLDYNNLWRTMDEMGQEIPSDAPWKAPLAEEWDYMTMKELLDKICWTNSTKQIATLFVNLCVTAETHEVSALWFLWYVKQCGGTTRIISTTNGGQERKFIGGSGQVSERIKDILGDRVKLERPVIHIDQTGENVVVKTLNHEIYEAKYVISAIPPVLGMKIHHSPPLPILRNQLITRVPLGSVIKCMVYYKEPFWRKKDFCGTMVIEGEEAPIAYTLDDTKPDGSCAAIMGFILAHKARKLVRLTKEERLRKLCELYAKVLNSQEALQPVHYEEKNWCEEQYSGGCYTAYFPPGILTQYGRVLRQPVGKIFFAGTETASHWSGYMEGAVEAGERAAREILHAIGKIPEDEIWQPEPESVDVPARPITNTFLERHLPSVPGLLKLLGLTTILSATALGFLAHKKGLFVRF
# Acetylcholinesterase [2] = target: T2, Acetylcholinesterase (Homo sapiens, UniProt P22303); assay: In vitro inhibitory concentration against purified Acetylcholinesterase of human erythrocytes; value ranges from 2.8-27.5
# [3] = target: T3, Amine oxidase [flavin-containing] A (Rattus norvegicus, UniProt P21396); assay: In vitro inhibitory concentration against Monoamine oxidase A of rat brain homogenates; value ranges from 0.8-1.0; assay type: tissue-based
# T3 sequence (P21396 whole entry): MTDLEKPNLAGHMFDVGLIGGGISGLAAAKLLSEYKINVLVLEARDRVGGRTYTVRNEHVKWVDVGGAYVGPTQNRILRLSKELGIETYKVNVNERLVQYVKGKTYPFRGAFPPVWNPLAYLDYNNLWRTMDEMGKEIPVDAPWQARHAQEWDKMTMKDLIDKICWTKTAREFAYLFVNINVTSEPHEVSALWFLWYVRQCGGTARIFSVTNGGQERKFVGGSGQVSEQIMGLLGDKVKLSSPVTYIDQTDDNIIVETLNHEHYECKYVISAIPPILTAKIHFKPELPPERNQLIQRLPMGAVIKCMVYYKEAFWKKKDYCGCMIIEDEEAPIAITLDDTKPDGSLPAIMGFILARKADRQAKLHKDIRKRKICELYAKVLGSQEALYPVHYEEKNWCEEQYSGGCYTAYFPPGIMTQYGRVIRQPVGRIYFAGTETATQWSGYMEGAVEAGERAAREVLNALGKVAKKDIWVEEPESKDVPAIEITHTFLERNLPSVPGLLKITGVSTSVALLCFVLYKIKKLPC
# Acetylcholinesterase [4] = target: T2, Acetylcholinesterase; assay: In vitro inhibitory concentration against purified Acetylcholinesterase of human erythrocytes; value ranges from 4.6-25.8
# Butyrylcholinesterase [5] = target: T4, Butyrylcholinesterase (Equus caballus, UniProt Q9N1N9); assay: In vitro inhibitory concentration against Butyrylcholinesterase of horse serum; value ranges from 0.20-0.36
# Procedure, shortened: (§1)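 Ellman assay followed, with 200 µM butyrylthiocholine as substrate. Runs were in triplicate with four-point dose-response curves. IC50 and fiducial limits came from log concentration versus % inhibition.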
# [6] = target: T1, Amine oxidase [flavin-containing] B; assay: In vitro inhibitory concentration against Monoamine oxidase B of rat brain homogenates; value ranges from 4.8-6.9; assay type: tissue-based
# Acetylcholinesterase [7] = target: T2, Acetylcholinesterase; assay: In vitro inhibitory concentration against purified Acetylcholinesterase of human erythrocytes; value ranges from 0.32-0.98
# Butyrylcholinesterase [8] = target: T4, Butyrylcholinesterase; assay: In vitro inhibitory concentration against Butyrylcholinesterase of horse serum; value ranges from 1.00-1.20; procedure, shortened: as §1
# [9] = target: T3, Amine oxidase [flavin-containing] A; assay: In vitro inhibitory concentration against Monoamine oxidase A of rat brain homogenates; value ranges from 6.3-7.7; assay type: tissue-based
# [10] = target: T3, Amine oxidase [flavin-containing] A; assay: In vitro inhibitory concentration against Monoamine oxidase A of rat brain homogenates; value ranges from 0.28-0.34; assay type: tissue-based
# Butyrylcholinesterase [11] = target: T4, Butyrylcholinesterase; assay: In vitro inhibitory concentration against Butyrylcholinesterase of horse serum; value ranges from 1.6-2.4; procedure, shortened: as §1
# [12] = target: T1, Amine oxidase [flavin-containing] B; assay: In vitro inhibitory concentration against Monoamine oxidase B of rat brain homogenates; value ranges from 0.19-0.44; assay type: tissue-based
# Procedure, shortened: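 Rat brain homogenate (in 0.3 M sucrose) as enzyme source; compounds diluted 10⁻²M to 10⁻⁹M in 0.05 M phosphate buffer with 0.15 μM clorgyline; preincubated 60 min at 37 °C, then 10 μM ¹⁴C-phenylethylamine added for 20 min more; stopped with citric acid; metabolites extracted into toluene/ethyl acetate, scintillation counted; activity as % of control, tranylcypromine blank.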
# Acetylcholinesterase [13] = target: T2, Acetylcholinesterase
# Butyrylcholinesterase [14] = target: T4, Butyrylcholinesterase; assay: In vitro inhibitory concentration against Butyrylcholinesterase of horse serum; value ranges from 1.19-6.10; procedure, shortened: as §1
# Acetylcholinesterase [15] = target: T2, Acetylcholinesterase; assay: In vitro inhibitory concentration against purified Acetylcholinesterase of human erythrocytes; value ranges from 31.2-202
# Acetylcholinesterase [16] = target: T2, Acetylcholinesterase; remark: listed apart in the source
# Butyrylcholinesterase [17] = target: T4, Butyrylcholinesterase; assay: In vitro inhibitory concentration against Butyrylcholinesterase of horse serum; value ranges from 29.6-110; procedure, shortened: as §1
# Acetylcholinesterase [18] = target: T2, Acetylcholinesterase; assay: In vitro inhibitory concentration against purified Acetylcholinesterase of human erythrocytes; value ranges from 33.2-96.7
# Butyrylcholinesterase [19] = target: T4, Butyrylcholinesterase
# Acetylcholinesterase [20] = target: T2, Acetylcholinesterase; assay: In vitro inhibitory concentration against purified Acetylcholinesterase of human erythrocytes; value ranges from 0.54-0.56
# Acetylcholinesterase [21] = target: T2, Acetylcholinesterase; remark: listed apart in the source
# [22] = target: T1, Amine oxidase [flavin-containing] B; assay: In vitro inhibitory concentration against Monoamine oxidase B of rat brain homogenates; value ranges from 200-1400; assay type: tissue-based
# [23] = target: T3, Amine oxidase [flavin-containing] A; assay: In vitro inhibitory concentration against Monoamine oxidase A of rat brain homogenates; value ranges from 560-1000; assay type: tissue-based
# Butyrylcholinesterase [24] = target: T4, Butyrylcholinesterase; remark: listed apart in the source
# [25] = target: T3, Amine oxidase [flavin-containing] A; assay: In vitro inhibitory concentration against Monoamine oxidase A of rat brain homogenates; value ranges from 170-340; assay type: tissue-based
# Acetylcholinesterase [26] = target: T2, Acetylcholinesterase; assay: In vitro inhibitory concentration against purified Acetylcholinesterase of human erythrocytes; value ranges from 6.4-45.9
# Butyrylcholinesterase [27] = target: T4, Butyrylcholinesterase; assay: In vitro inhibitory concentration against Butyrylcholinesterase of horse serum; value ranges from 6.3-52.4; procedure, shortened: as §1
# [28] = target: T1, Amine oxidase [flavin-containing] B; assay: In vitro inhibitory concentration against Monoamine oxidase B of rat brain homogenates; value ranges from 360-470; assay type: tissue-based
# Acetylcholinesterase [29] = target: T2, Acetylcholinesterase; assay: In vitro inhibitory concentration against purified Acetylcholinesterase of human erythrocytes; value ranges from 7.81-39.2
# Butyrylcholinesterase [30] = target: T4, Butyrylcholinesterase; assay: In vitro inhibitory concentration against Butyrylcholinesterase of horse serum; value ranges from 5.02-12.2; procedure, shortened: as §1
# [31] = Pseudo-first order rate constant for carbamoylation of ACHE at 400 (uM) concentration; assay type: ADME
# Procedure, shortened: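 Pseudo-first-order rate constants kobs measured at 4-5 inhibitor concentrations following Bar-On et al. Apparent bimolecular carbamylation constant ki calculated from these.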
# Acetylcholinesterase [32] = target: T2, Acetylcholinesterase; assay: In vitro inhibitory concentration against purified Acetylcholinesterase of human erythrocytes; value ranges from 42.5-45.9
# [33] = Pseudo-first order rate constant for carbamoylation of ACHE at 300 (uM) concentration; assay type: ADME
# Procedure, shortened: (§2)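 Human erythrocyte AChE, same Ellman conditions: 200 µM […], 60 min preincubation at 37 °C, 0.1 M phosphate pH 7.4. Progressive inhibition followed at 4-5 inhibitor concentrations. Pseudo-first-order k_obs (min⁻¹) derived per concentration; apparent bimolecular carbamylation constant k_i calculated from these.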
# [34] = target: T3, Amine oxidase [flavin-containing] A; assay: In vitro inhibitory concentration against Monoamine oxidase A of rat brain homogenates; value ranges from 315-465; assay type: tissue-based
# [35] = target: T1, Amine oxidase [flavin-containing] B; assay: In vitro inhibitory concentration against Monoamine oxidase B of rat brain homogenates; value ranges from 18-59; assay type: tissue-based
# [36] = Pseudo-first order rate constant for carbamoylation of ACHE at 100 (uM) concentration; assay type: ADME; procedure, shortened: as §2
# [37] = Pseudo-first order rate constant for carbamoylation of ACHE at 50 (uM) concentration; assay type: ADME; procedure, shortened: as §2
# [38] = Bimolecular rate constant for carbamoylation of ACHE; assay type: ADME
# Procedure, shortened: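 Human erythrocyte AChE preincubated with inhibitor at 37 °C in 0.1 M phosphate buffer, pH 7.4, under Ellman conditions with 200 µM […]. Pseudo-first-order rate constants (k_obs) for progressive inhibition were obtained at 4-5 inhibitor concentrations. The apparent bimolecular carbamylation constant k_i was calculated from these.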
# T4 sequence (Q9N1N9 whole entry): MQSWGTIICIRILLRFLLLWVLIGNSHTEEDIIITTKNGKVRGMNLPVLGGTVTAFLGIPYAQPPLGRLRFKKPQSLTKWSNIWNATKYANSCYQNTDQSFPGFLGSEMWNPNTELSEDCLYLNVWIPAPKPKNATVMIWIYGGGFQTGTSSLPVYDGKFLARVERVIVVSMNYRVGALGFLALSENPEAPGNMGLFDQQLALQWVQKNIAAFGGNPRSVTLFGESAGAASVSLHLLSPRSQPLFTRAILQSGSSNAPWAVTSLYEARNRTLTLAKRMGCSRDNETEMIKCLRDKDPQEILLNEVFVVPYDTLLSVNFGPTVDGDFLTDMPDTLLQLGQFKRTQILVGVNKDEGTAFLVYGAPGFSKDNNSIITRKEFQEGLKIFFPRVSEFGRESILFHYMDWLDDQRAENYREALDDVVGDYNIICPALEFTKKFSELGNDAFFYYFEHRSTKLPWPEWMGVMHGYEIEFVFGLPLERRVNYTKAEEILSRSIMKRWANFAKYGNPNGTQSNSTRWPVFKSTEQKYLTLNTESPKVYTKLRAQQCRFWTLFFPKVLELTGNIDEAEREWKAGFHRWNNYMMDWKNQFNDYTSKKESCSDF
# T2 sequence (P22303 whole entry): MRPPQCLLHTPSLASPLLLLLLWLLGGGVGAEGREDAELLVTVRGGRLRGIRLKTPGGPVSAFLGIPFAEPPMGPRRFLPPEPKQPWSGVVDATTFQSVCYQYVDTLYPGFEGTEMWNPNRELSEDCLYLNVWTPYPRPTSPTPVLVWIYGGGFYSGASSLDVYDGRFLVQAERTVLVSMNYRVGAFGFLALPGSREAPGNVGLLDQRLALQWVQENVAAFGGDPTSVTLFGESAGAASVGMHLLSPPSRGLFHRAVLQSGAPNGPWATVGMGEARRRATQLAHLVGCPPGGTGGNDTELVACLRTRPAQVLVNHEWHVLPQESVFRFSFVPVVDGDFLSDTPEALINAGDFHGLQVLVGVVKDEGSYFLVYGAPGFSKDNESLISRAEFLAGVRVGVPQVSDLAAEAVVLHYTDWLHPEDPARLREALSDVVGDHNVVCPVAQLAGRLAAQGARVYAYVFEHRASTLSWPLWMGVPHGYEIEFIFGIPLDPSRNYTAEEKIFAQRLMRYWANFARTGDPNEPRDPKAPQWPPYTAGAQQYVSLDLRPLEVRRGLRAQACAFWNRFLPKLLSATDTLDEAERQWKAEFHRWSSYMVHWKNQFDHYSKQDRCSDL
compound,measurement,setting,value
C#CCN(C)[C@@H](C)Cc1cccc(OC(=O)N(C)C2CCCCC2)c1,IC50,[1],0.28 µM
same,IC50,Acetylcholinesterase [2],6.3 µM
same,IC50,[3],1.1 µM
C#CCN[C@H]1CCc2ccc(OC(=O)N(C)CCCC)cc21,IC50,Acetylcholinesterase [4],9.3 µM
C#CC(C)NCCc1cccc(OC(=O)N(C)CC)c1 (stereo not drawn),IC50,Butyrylcholinesterase [5],0.24 µM
C#CCNC(C)Cc1cccc(OC(=O)N(C)C)c1 (stereo not drawn),IC50,[6],5.7 µM
same,IC50,Acetylcholinesterase [7],0.54 µM
same,IC50,Butyrylcholinesterase [8],1.09 µM
same,IC50,[9],6.9 µM
C#CCN[C@@H]1CCc2ccc(O)cc21,IC50,[10],0.3 µM
C#CCNCCc1cccc(OC(=O)N(C)CCC)c1,IC50,Butyrylcholinesterase [11],1.9 µM
same,IC50,[12],0.29 µM
same,IC50,Acetylcholinesterase [13],15.4 µM
C#CCNC1CCc2ccc(OC(=O)N(CC)CCCC)cc21 (stereo not drawn),IC50,Butyrylcholinesterase [14],3.03 µM
same,IC50,Acetylcholinesterase [15],72.4 µM
C#CCNC1CCc2ccc(OC(=O)N(C)CCCC)cc21 (stereo not drawn),IC50,Acetylcholinesterase [16],11.3 µM
same,IC50,Butyrylcholinesterase [17],53.7 µM
C#CCNC1CCc2cccc(OC(=O)N(C)CCC)c21 (stereo not drawn),IC50,Acetylcholinesterase [18],45.8 µM
C#CCNC1CCc2ccc(OC(=O)N(C)c3ccccc3)cc21 (stereo not drawn),IC50,Butyrylcholinesterase [19],16.6 µM
same,IC50,Acetylcholinesterase [20],0.55 µM
C#CCNC1CCc2c(Cl)cc(OC(=O)N(C)CC)cc21 (stereo not drawn),IC50,Acetylcholinesterase [21],25.5 µM
C#CCNC1CCc2ccc(OC(=O)N(C)C)cc21 (stereo not drawn),IC50,[22],530 µM
same,IC50,[23],750 µM
same,IC50,Butyrylcholinesterase [24],2.07 µM
C#CCNC1CCc2ccc(OC(=O)N(C)CCC)cc21 (stereo not drawn),IC50,[25],240 µM
same,IC50,Acetylcholinesterase [26],14.6 µM
same,IC50,Butyrylcholinesterase [27],14.8 µM
same,IC50,[28],410 µM
C#CCNC1CCc2ccc(OC(=O)N(C)CCCCCC)cc21 (stereo not drawn),IC50,Acetylcholinesterase [29],15.7 µM
same,IC50,Butyrylcholinesterase [30],7.5 µM
C#CCNC1CCc2c(Cl)cc(OC(=O)N(C)CCC)cc21.Cl (stereo not drawn),K obs,[31],38 min⁻¹
same,IC50,Acetylcholinesterase [32],43.9 µM
same,K obs,[33],34 min⁻¹
same,IC50,[34],375 µM
same,IC50,[35],32 µM
same,K obs,[36],22 min⁻¹
same,K obs,[37],17 min⁻¹
same,Bimolecular carbamoylation rate constant (ki),[38],0.983 M⁻¹ s⁻¹
